Measured values: ChEMBL document CHEMBL3797186, “Single Residue Substitutions That Confer Voltage-Gated Sodium Ion Channel Subtype Selectivity in the NaV1.7 Inhibitory Peptide GpTx-1” (J Med Chem, 2016)
Positions of bridges follow the written chain, without caps; N, C: chain ends. Non-standard residues stand in square brackets, D forms with d. Residues, ends and D or L forms follow the SMILES beside them. 1Nal = N[C@@H](Cc1cccc2ccccc12)C(=O)O

Assays:
[1] = molecular target: Sodium channel protein type 9 subunit alpha (Homo sapiens, UniProt Q15858); assay: Inhibition of human Nav1.7 expressed in HEK293 cells assessed as inward peak current by ion-works quattro patch clamp electrophysiology method; assay type: cell-based
Chain of Sodium channel protein type 9 subunit alpha (Q15858 whole entry): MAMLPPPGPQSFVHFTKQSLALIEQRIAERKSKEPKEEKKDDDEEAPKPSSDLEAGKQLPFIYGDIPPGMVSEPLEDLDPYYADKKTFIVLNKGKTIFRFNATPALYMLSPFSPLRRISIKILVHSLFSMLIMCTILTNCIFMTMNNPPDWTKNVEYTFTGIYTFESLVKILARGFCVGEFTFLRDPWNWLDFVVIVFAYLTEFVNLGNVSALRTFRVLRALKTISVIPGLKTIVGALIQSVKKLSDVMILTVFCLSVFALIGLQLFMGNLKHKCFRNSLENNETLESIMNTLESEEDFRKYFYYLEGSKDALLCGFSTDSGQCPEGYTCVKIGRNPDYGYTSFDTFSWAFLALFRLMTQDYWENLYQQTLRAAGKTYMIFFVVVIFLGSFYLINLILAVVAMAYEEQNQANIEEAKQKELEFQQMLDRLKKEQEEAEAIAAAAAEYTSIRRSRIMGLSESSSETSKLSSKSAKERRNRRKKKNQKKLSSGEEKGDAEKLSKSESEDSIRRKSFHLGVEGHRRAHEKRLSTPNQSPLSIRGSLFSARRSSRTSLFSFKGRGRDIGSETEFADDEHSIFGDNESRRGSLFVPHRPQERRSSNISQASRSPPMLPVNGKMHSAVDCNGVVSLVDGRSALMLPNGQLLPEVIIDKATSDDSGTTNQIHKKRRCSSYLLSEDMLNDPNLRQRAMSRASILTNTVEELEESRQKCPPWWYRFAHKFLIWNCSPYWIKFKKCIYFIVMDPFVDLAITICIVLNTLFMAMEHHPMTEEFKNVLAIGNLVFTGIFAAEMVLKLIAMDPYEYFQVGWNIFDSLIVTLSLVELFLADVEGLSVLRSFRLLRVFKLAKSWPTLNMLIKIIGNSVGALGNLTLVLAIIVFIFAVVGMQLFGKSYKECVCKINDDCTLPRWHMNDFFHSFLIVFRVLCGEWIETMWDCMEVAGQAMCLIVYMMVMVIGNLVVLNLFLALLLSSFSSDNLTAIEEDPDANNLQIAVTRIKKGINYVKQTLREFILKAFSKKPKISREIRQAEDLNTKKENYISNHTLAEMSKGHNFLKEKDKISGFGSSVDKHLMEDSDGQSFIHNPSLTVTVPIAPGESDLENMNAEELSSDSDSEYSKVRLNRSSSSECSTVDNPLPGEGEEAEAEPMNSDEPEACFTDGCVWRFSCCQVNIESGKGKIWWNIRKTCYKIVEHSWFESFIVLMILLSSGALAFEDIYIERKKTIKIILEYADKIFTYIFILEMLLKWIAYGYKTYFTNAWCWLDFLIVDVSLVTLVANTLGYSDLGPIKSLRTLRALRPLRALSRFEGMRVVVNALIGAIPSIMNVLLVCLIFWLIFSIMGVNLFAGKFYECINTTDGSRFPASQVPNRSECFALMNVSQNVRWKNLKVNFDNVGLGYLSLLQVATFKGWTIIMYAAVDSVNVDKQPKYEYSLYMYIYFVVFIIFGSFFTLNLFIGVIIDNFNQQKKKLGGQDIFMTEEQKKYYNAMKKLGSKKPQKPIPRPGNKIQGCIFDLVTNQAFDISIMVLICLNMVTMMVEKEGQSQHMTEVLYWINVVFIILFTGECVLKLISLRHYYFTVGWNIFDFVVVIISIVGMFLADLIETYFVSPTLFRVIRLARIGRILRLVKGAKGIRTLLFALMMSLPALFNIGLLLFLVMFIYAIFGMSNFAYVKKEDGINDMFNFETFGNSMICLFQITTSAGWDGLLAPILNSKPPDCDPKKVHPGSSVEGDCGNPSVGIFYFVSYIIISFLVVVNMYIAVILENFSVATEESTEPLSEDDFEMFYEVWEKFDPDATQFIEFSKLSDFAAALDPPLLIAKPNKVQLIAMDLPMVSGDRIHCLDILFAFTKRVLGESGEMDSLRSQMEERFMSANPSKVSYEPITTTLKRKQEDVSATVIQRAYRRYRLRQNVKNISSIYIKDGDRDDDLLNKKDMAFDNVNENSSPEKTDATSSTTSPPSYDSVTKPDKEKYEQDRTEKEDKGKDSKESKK

[2] = molecular target: Sodium channel protein type 5 subunit alpha (Homo sapiens, UniProt Q14524); assay: Inhibition of human Nav1.5 expressed in HEK293 cells assessed as inward peak current by ion-works quattro patch clamp electrophysiology method; assay type: cell-based
Chain of Sodium channel protein type 5 subunit alpha (Q14524 whole entry): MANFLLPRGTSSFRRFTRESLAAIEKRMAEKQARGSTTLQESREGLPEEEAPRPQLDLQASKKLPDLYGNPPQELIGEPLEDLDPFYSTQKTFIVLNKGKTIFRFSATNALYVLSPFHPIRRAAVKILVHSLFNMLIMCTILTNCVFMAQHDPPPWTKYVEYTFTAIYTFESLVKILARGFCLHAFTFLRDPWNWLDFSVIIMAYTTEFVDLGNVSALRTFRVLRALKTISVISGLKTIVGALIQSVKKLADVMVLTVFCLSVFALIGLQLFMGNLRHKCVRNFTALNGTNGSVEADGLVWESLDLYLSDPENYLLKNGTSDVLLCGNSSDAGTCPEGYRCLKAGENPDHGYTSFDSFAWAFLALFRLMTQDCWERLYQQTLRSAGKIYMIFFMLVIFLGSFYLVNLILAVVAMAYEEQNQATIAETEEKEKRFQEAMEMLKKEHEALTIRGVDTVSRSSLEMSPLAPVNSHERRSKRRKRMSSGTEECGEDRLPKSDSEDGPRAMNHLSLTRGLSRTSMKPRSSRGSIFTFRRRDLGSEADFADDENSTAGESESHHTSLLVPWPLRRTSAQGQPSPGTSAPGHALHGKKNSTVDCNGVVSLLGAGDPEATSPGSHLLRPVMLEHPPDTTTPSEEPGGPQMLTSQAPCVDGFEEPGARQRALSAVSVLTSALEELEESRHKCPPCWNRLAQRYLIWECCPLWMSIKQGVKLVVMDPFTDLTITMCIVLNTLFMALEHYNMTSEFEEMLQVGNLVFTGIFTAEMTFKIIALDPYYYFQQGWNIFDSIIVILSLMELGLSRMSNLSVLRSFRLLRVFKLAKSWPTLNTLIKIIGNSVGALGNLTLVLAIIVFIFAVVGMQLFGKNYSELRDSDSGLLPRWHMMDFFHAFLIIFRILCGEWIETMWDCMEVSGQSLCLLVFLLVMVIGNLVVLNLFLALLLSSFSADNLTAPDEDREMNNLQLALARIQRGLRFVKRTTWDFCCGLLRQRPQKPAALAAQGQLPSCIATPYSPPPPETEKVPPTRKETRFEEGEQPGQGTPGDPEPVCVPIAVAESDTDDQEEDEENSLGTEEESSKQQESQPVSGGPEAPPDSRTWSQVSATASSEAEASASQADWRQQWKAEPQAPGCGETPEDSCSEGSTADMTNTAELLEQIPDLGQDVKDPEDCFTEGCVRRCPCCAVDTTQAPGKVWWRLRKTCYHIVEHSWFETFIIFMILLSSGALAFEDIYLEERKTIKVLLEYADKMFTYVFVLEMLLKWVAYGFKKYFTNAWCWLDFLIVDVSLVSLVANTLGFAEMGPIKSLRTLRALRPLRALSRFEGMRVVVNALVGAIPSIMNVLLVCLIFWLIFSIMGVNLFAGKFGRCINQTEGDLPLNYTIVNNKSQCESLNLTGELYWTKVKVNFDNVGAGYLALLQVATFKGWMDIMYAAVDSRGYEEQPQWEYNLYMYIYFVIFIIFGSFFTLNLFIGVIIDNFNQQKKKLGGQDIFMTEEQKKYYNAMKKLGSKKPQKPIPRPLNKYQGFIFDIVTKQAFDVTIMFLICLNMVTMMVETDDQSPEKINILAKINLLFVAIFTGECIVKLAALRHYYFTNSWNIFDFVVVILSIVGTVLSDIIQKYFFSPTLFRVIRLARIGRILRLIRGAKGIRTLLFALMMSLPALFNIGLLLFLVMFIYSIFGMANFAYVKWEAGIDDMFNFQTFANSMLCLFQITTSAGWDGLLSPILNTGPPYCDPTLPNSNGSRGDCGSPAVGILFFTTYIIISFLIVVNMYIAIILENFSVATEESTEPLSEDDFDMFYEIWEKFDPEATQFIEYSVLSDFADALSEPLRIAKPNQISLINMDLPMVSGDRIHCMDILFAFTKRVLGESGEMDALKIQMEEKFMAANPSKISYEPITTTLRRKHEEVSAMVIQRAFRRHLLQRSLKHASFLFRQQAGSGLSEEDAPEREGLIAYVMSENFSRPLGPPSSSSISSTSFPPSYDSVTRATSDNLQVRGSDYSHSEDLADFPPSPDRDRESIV
Summary of the method: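 Stable HEK293 line expressing human NaV1.5, recorded by population patch clamp on the IonWorks Quattro.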

Row | Compound | IC50 [1] | IC50 [2]
1 | CC[C@H](C)[C@@H]1NC(=O)[C@@H]2CSSC[C@@H]3NC(=O)[C@H](C(C)C)NC(=O)[C@H](CC(C)C)NC(=O)[C@H](CC(N)=O)NC(=O)[C@@H]4CCCN4C(=O)[C@H](CCCNC(=N)N)NC(=O)[C@H](CSSC[C@H](NC(=O)[C@@H](N)CC(=O)O)C(=O)N[C@@H](CC(C)C)C(=O)NCC(=O)N[C@@H](Cc4ccccc4)C(=O)N[C@@H](CCSC)C(=O)N[C@@H](CCCNC(=N)N)C(=O)N[C@@H](CCCCN)C(=O)N2)NC(=O)[C@H](CSSC[C@@H](C(=O)N[C@@H](CCCCN)C(=O)N[C@@H](Cc2ccc(O)cc2)C(=O)N[C@H](C(=O)N[C@@H](Cc2ccccc2)C(=O)N[C@@H](CCCNC(=N)N)C(N)=O)C(C)C)NC(=O)[C@H](Cc2c[nH]c4ccccc24)NC(=O)[C@H](CCCCN)NC(=O)[C@H](Cc2cnc[nH]2)NC(=O)[C@H]([C@@H](C)O)NC(=O)[C@H](CCCNC(=N)N)NC(=O)[C@H](CO)NC3=O)NC(=O)[C@H](CCCCN)NC(=O)[C@H](CC(=O)O)NC(=O)[C@H](CC(N)=O)NC(=O)[C@H](CC(=O)O)NC(=O)[C@@H]2CCCN2C1=O | 130 nM | > 5000 nM
2 | CC[C@H](C)[C@@H]1NC(=O)[C@@H]2CSSC[C@@H]3NC(=O)[C@H](C(C)C)NC(=O)[C@H](CC(C)C)NC(=O)[C@H](CC(N)=O)NC(=O)[C@@H]4CCCN4C(=O)[C@H](CCCNC(=N)N)NC(=O)[C@H](CSSC[C@H](NC(=O)[C@@H](N)CC(=O)O)C(=O)N[C@@H](CCCCN)C(=O)NCC(=O)N[C@@H](Cc4ccccc4)C(=O)N[C@@H](CCSC)C(=O)N[C@@H](CCCNC(=N)N)C(=O)N[C@@H](CCCCN)C(=O)N2)NC(=O)[C@H](CSSC[C@@H](C(=O)N[C@@H](CCCCN)C(=O)N[C@@H](Cc2ccc(O)cc2)C(=O)N[C@H](C(=O)N[C@@H](Cc2ccccc2)C(N)=O)C(C)C)NC(=O)[C@H](Cc2c[nH]c4ccccc24)NC(=O)[C@H](CCCCN)NC(=O)[C@H](Cc2cnc[nH]2)NC(=O)[C@H]([C@@H](C)O)NC(=O)[C@H](CCCNC(=N)N)NC(=O)[C@H](CO)NC3=O)NC(=O)[C@H](CCCCN)NC(=O)[C@H](CC(=O)O)NC(=O)[C@H](CC(N)=O)NC(=O)[C@H](CC(=O)O)NC(=O)[C@@H]2CCCN2C1=O (H-DCKGFMRKCIPDNDKCCRPNLVCSRTHKWCKYVF-NH2; disulfide 2-17, 9-23, 16-30) | 120 nM | > 5000 nM
3 | CC[C@H](C)[C@@H]1NC(=O)[C@@H]2CSSC[C@@H]3NC(=O)[C@H](C(C)C)NC(=O)[C@H](CC(C)C)NC(=O)[C@H](CC(N)=O)NC(=O)[C@@H]4CCCN4C(=O)[C@H](CCCNC(=N)N)NC(=O)[C@H](CSSC[C@H](NC(=O)[C@@H](N)CC(=O)O)C(=O)N[C@@H](CC(C)C)C(=O)NCC(=O)N[C@@H](Cc4ccccc4)C(=O)N[C@@H](CCSC)C(=O)N[C@@H](CCCNC(=N)N)C(=O)N[C@@H](CCCCN)C(=O)N2)NC(=O)[C@H](CSSC[C@@H](C(=O)N[C@@H](CCCCN)C(N)=O)NC(=O)[C@H](Cc2c[nH]c4ccccc24)NC(=O)[C@H](CCCCN)NC(=O)[C@H](Cc2cnc[nH]2)NC(=O)[C@H]([C@@H](C)O)NC(=O)[C@H](CCCNC(=N)N)NC(=O)[C@H](CO)NC3=O)NC(=O)[C@H](CCCCN)NC(=O)[C@H](CC(=O)O)NC(=O)[C@H](CC(N)=O)NC(=O)[C@H](CC(=O)O)NC(=O)[C@@H]2CCCN2C1=O (H-DCLGFMRKCIPDNDKCCRPNLVCSRTHKWCK-NH2; disulfide 2-17, 9-23, 16-30) | > 5000 nM | > 5000 nM
4 | CC[C@H](C)[C@@H]1NC(=O)[C@@H]2CSSC[C@@H]3NC(=O)[C@H](C(C)C)NC(=O)[C@H](CC(C)C)NC(=O)[C@H](CC(N)=O)NC(=O)[C@@H]4CCCN4C(=O)[C@H](CCCNC(=N)N)NC(=O)[C@H](CSSC[C@H](NC(=O)[C@@H](N)CC(=O)O)C(=O)N[C@@H](CC(C)C)C(=O)NCC(=O)N[C@@H](Cc4ccccc4)C(=O)N[C@@H](CCSC)C(=O)N[C@@H](CCC(=O)O)C(=O)N[C@@H](CCCCN)C(=O)N2)NC(=O)[C@H](CSSC[C@@H](C(=O)N[C@@H](CCCCN)C(=O)N[C@@H](Cc2ccc(O)cc2)C(=O)N[C@H](C(=O)N[C@@H](Cc2ccccc2)C(N)=O)C(C)C)NC(=O)[C@H](Cc2c[nH]c4ccccc24)NC(=O)[C@H](CCCCN)NC(=O)[C@H](Cc2cnc[nH]2)NC(=O)[C@H]([C@@H](C)O)NC(=O)[C@H](CCCNC(=N)N)NC(=O)[C@H](CO)NC3=O)NC(=O)[C@H](CCCCN)NC(=O)[C@H](CC(=O)O)NC(=O)[C@H](CC(N)=O)NC(=O)[C@H](CC(=O)O)NC(=O)[C@@H]2CCCN2C1=O (H-DCLGFMEKCIPDNDKCCRPNLVCSRTHKWCKYVF-NH2; disulfide 2-17, 9-23, 16-30) | 860 nM | > 5000 nM
5 | CC[C@H](C)[C@@H]1NC(=O)[C@@H]2CSSC[C@@H]3NC(=O)[C@H](C(C)C)NC(=O)[C@H](CC(C)C)NC(=O)[C@H](CC(N)=O)NC(=O)[C@@H]4CCCN4C(=O)[C@H](CCCNC(=N)N)NC(=O)[C@H](CSSC[C@H](NC(=O)[C@@H](N)CC(=O)O)C(=O)N[C@@H](CC(C)C)C(=O)NCC(=O)N[C@@H](Cc4ccccc4)C(=O)N[C@@H](CCSC)C(=O)N[C@@H](CCCNC(=N)N)C(=O)N[C@@H](CCCCN)C(=O)N2)NC(=O)[C@H](CSSC[C@@H](C(=O)N[C@@H](CCCCN)C(=O)N[C@@H](Cc2ccc(O)cc2)C(=O)N[C@H](C(=O)N[C@@H](CCC(=O)O)C(N)=O)C(C)C)NC(=O)[C@H](Cc2c[nH]c4ccccc24)NC(=O)[C@H](CCCCN)NC(=O)[C@H](Cc2cnc[nH]2)NC(=O)[C@H]([C@@H](C)O)NC(=O)[C@H](CCCNC(=N)N)NC(=O)[C@H](CO)NC3=O)NC(=O)[C@H](CCCCN)NC(=O)[C@H](CC(=O)O)NC(=O)[C@H](CC(N)=O)NC(=O)[C@H](CC(=O)O)NC(=O)[C@@H]2CCCN2C1=O (H-DCLGFMRKCIPDNDKCCRPNLVCSRTHKWCKYVE-NH2; disulfide 2-17, 9-23, 16-30) | > 5000 nM | > 5000 nM
6 | CC[C@H](C)[C@@H]1NC(=O)[C@@H]2CSSC[C@@H]3NC(=O)[C@H](C(C)C)NC(=O)[C@H](CC(C)C)NC(=O)[C@H](CC(N)=O)NC(=O)[C@@H]4CCCN4C(=O)[C@H](CCCNC(=N)N)NC(=O)[C@H](CSSC[C@H](NC(=O)[C@@H](N)CC(=O)O)C(=O)N[C@@H](CC(C)C)C(=O)NCC(=O)N[C@@H](Cc4ccccc4)C(=O)N[C@@H](CCSC)C(=O)N[C@@H](CCCNC(=N)N)C(=O)N[C@@H](CCCCN)C(=O)N2)NC(=O)[C@H](CSSC[C@@H](C(=O)N[C@@H](CCCCN)C(=O)N[C@@H](Cc2ccc(O)cc2)C(=O)N[C@H](C(=O)N[C@@H](Cc2ccccc2)C(N)=O)C(C)C)NC(=O)[C@H](Cc2c[nH]c4ccccc24)NC(=O)[C@H](CCCCN)NC(=O)[C@H](Cc2cccc4ccccc24)NC(=O)[C@H]([C@@H](C)O)NC(=O)[C@H](CCCNC(=N)N)NC(=O)[C@H](CO)NC3=O)NC(=O)[C@H](CCCCN)NC(=O)[C@H](CC(=O)O)NC(=O)[C@H](CC(N)=O)NC(=O)[C@H](CC(=O)O)NC(=O)[C@@H]2CCCN2C1=O (H-DCLGFMRKCIPDNDKCCRPNLVCSRT[1Nal]KWCKYVF-NH2; disulfide 2-17, 9-23, 16-30) | 250 nM | 900 nM
7 | CC[C@H](C)[C@@H]1NC(=O)[C@@H]2CSSC[C@@H]3NC(=O)[C@H](C(C)C)NC(=O)[C@H](CC(C)C)NC(=O)[C@H](CC(N)=O)NC(=O)[C@@H]4CCCN4C(=O)[C@H](CCCNC(=N)N)NC(=O)[C@H](CSSC[C@H](NC(=O)[C@@H](N)CC(=O)O)C(=O)N[C@@H](CC(C)C)C(=O)NCC(=O)N[C@@H](Cc4ccccc4)C(=O)N[C@@H](CCSC)C(=O)N[C@@H](CCCNC(=N)N)C(=O)N[C@@H](CCCCN)C(=O)N2)NC(=O)[C@H](CSSC[C@@H](C(=O)N[C@@H](CCCCN)C(=O)N[C@@H](Cc2ccc(O)cc2)C(=O)N[C@H](C(=O)N[C@@H](Cc2ccccc2)C(N)=O)C(C)C)NC(=O)[C@H](Cc2c[nH]c4ccccc24)NC(=O)[C@H](CCCCN)NC(=O)[C@H](Cc2cnc[nH]2)NC(=O)[C@H](Cc2c[nH]c4ccccc24)NC(=O)[C@H](CCCNC(=N)N)NC(=O)[C@H](CO)NC3=O)NC(=O)[C@H](CCCCN)NC(=O)[C@H](CC(=O)O)NC(=O)[C@H](CC(N)=O)NC(=O)[C@H](CC(=O)O)NC(=O)[C@@H]2CCCN2C1=O (H-DCLGFMRKCIPDNDKCCRPNLVCSRWHKWCKYVF-NH2; disulfide 2-17, 9-23, 16-30) | 50 nM | 3600 nM
8 | CC[C@H](C)[C@@H]1NC(=O)[C@@H]2CSSC[C@@H]3NC(=O)[C@H](C(C)C)NC(=O)[C@H](Cc4c[nH]c5ccccc45)NC(=O)[C@H](CC(N)=O)NC(=O)[C@@H]4CCCN4C(=O)[C@H](CCCNC(=N)N)NC(=O)[C@H](CSSC[C@H](NC(=O)[C@@H](N)CC(=O)O)C(=O)N[C@@H](CC(C)C)C(=O)NCC(=O)N[C@@H](Cc4ccccc4)C(=O)N[C@@H](CCSC)C(=O)N[C@@H](CCCNC(=N)N)C(=O)N[C@@H](CCCCN)C(=O)N2)NC(=O)[C@H](CSSC[C@@H](C(=O)N[C@@H](CCCCN)C(=O)N[C@@H](Cc2ccc(O)cc2)C(=O)N[C@H](C(=O)N[C@@H](Cc2ccccc2)C(N)=O)C(C)C)NC(=O)[C@H](Cc2c[nH]c4ccccc24)NC(=O)[C@H](CCCCN)NC(=O)[C@H](Cc2cnc[nH]2)NC(=O)[C@H]([C@@H](C)O)NC(=O)[C@H](CCCNC(=N)N)NC(=O)[C@H](CO)NC3=O)NC(=O)[C@H](CCCCN)NC(=O)[C@H](CC(=O)O)NC(=O)[C@H](CC(N)=O)NC(=O)[C@H](CC(=O)O)NC(=O)[C@@H]2CCCN2C1=O (H-DCLGFMRKCIPDNDKCCRPNWVCSRTHKWCKYVF-NH2; disulfide 2-17, 9-23, 16-30) | 110 nM | > 5000 nM
